Measurements reported in ChEMBL document CHEMBL1154048, “Design, synthesis and pharmacological evaluation of new 1-[3-(4-arylpiperazin-1-yl)-2-hydroxy-propyl]-3,3-diphenylpyrrolidin-2-one derivatives with antiarrhythmic, antihypertensive, and alpha-adrenolytic activity” (Eur J Med Chem, 2009).

Assays:
Rattus norvegicus [1] = test: Hypotensive activity in normotensive Wistar rat assessed as systolic blood pressure at 5 mg/kg, iv after 20 mins (Rvb=140.5 +/- 1.1 mmHg); format: functional, Artery
Rattus norvegicus [2] = test: Hypotensive activity in normotensive Wistar rat assessed as systolic blood pressure at 5 mg/kg, iv after 10 mins (Rvb=140.5 +/- 1.1 mmHg); format: functional, Artery
Rattus norvegicus [3] = test: Hypotensive activity in normotensive Wistar rat assessed as systolic blood pressure at 5 mg/kg, iv after 5 mins (Rvb=140.5 +/- 1.1 mmHg); format: functional, Artery
Rattus norvegicus [4] = test: Hypotensive activity in normotensive Wistar rat assessed as systolic blood pressure at 5 mg/kg, iv after 60 mins (Rvb=140.5 +/- 1.1 mmHg); format: functional, Artery
Rattus norvegicus [5] = test: Hypotensive activity in normotensive Wistar rat assessed as diastolic blood pressure at 5 mg/kg, iv after 30 mins (Rvb=125.5 +/- 0.6 mmHg); format: functional, Artery
Rattus norvegicus [6] = test: Hypotensive activity in normotensive Wistar rat assessed as diastolic blood pressure at 5 mg/kg, iv after 20 mins (Rvb=125.5 +/- 0.6 mmHg); format: functional, Artery
Rattus norvegicus [7] = test: Hypotensive activity in normotensive Wistar rat assessed as diastolic blood pressure at 5 mg/kg, iv after 60 mins (Rvb=125.5 +/- 0.6 mmHg); format: functional, Artery
Rattus norvegicus [8] = species: Rattus norvegicus; test: Selectivity for rat cerebral cortex alpha1 adrenergic receptor over rat cerebral cortex alpha2 adrenergic receptor; format: tissue-based
Outline: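 Rat cerebral cortex membranes were prepared in 50 mM Tris–HCl pH 7.6, homogenized and spun twice at 20 000 g. Competition was against [3H]prazosin 0.2 nM (α1) or [3H]clonidine 2 nM (α2), with 7–8 concentrations from 10^-11 to 10^-4 M. Nonspecific binding was defined with phentolamine for the prazosin assay. After filtration, binding was read by scintillation counting in duplicate. Ki was calculated by Cheng–Prusoff, and selectivity was compared from the α1 and α2 Ki values.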

Rattus norvegicus [9] = test: Hypotensive activity in normotensive Wistar rat assessed as systolic blood pressure at 5 mg/kg, iv after 30 mins (Rvb=142.5 +/- 3.6 mmHg); format: functional, Artery
Rattus norvegicus [10] = test: Hypotensive activity in normotensive Wistar rat assessed as diastolic blood pressure at 5 mg/kg, iv after 5 mins (Rvb=127 +/- 8.1 mmHg); format: functional, Artery
Rattus norvegicus [11] = test: Hypotensive activity in normotensive Wistar rat assessed as systolic blood pressure at 5 mg/kg, iv after 5 mins (Rvb=142.5 +/- 3.6 mmHg); format: functional, Artery
[12] = target: T1, Alpha-1D adrenergic receptor (Rattus norvegicus) (UniProt P23944); test: (§1) Antagonist activity at Alpha-1D adrenoceptor in Wistar rat thoracic aorta assessed as inhibition of noradrenaline-induced contraction after 30 mins; format: functional, tissue-based
T1 sequence (whole entry): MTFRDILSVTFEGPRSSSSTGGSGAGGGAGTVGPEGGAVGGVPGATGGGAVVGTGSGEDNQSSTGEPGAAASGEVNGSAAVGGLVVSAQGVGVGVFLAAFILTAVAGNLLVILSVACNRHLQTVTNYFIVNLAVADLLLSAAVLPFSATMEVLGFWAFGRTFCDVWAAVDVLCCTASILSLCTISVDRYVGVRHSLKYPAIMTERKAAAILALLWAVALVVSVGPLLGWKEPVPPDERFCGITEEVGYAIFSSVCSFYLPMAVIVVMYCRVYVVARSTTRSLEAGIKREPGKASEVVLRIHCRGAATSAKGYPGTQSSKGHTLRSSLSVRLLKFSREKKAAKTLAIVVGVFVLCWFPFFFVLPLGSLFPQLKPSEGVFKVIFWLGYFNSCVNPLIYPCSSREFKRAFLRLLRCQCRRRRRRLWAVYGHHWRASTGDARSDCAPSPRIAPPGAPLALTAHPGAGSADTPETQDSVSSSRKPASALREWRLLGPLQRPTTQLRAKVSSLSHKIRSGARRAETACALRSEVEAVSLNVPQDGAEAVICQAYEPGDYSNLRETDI
Outline: (§2)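 Male Wistar rats (200–350 g) were anaesthetized with thiopental 75 mg/kg ip. Endothelium-denuded thoracic aorta rings (~4 mm) were held in Krebs–Henseleit at 37 °C, pH 7.4, gassed O2/CO2 19:1, at 2 g tension and equilibrated 3 h. Two cumulative noradrenaline curves were run 60 min apart, with 30 min antagonist incubation and continuous propranolol. EC50 came from non-linear regression, and Schild plots gave pA2. n = 5–8.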

[13] = target: T2, Alpha-1D adrenergic receptor (Rattus norvegicus, UniProt P23944); test: as §1; format: functional, tissue-based; details: read-out: pA2 (converted); outline: as §2
T2 sequence (P23944 whole entry): T1 sequence (whole entry)

Rattus norvegicus [14] = test: Hypotensive activity in normotensive Wistar rat assessed as diastolic blood pressure at 2.5 mg/kg, iv after 5 mins (Rvb=107.2 +/- 7.3 mmHg); format: functional, Artery
Rattus norvegicus [15] = test: Hypotensive activity in normotensive Wistar rat assessed as systolic blood pressure at 2.5 mg/kg, iv after 30 mins (Rvb=125.6 +/- 7.6 mmHg); format: functional, Artery
Rattus norvegicus [16] = test: Hypotensive activity in normotensive Wistar rat assessed as diastolic blood pressure at 2.5 mg/kg, iv after 20 mins (Rvb=107.2 +/- 7.3 mmHg); format: functional, Artery
Rattus norvegicus [17] = test: Hypotensive activity in normotensive Wistar rat assessed as systolic blood pressure at 2.5 mg/kg, iv after 20 mins (Rvb=125.6 +/- 7.6 mmHg); format: functional, Artery
Rattus norvegicus [18] = test: Hypotensive activity in normotensive Wistar rat assessed as systolic blood pressure at 2.5 mg/kg, iv after 10 mins (Rvb=125.6 +/- 7.6 mmHg); format: functional, Artery
Rattus norvegicus [19] = test: Hypotensive activity in normotensive Wistar rat assessed as diastolic blood pressure at 5 mg/kg, iv after 10 mins (Rvb=126 +/- 4.6 mmHg); format: functional, Artery
Rattus norvegicus [20] = test: Hypotensive activity in normotensive Wistar rat assessed as systolic blood pressure at 5 mg/kg, iv after 5 mins (Rvb=141.3 +/- 6.4 mmHg); format: functional, Artery
Rattus norvegicus [21] = test: Hypotensive activity in normotensive Wistar rat assessed as systolic blood pressure at 5 mg/kg, iv after 10 mins (Rvb=141.3 +/- 6.4 mmHg); format: functional, Artery
Rattus norvegicus [22] = test: Hypotensive activity in normotensive Wistar rat assessed as systolic blood pressure at 5 mg/kg, iv after 60 mins (Rvb=141.3 +/- 6.4 mmHg); format: functional, Artery
Rattus norvegicus [23] = test: Hypotensive activity in normotensive Wistar rat assessed as systolic blood pressure at 5 mg/kg, iv after 20 mins (Rvb=139 +/- 0.6 mmHg); format: functional, Artery
Rattus norvegicus [24] = test: Hypotensive activity in normotensive Wistar rat assessed as systolic blood pressure at 5 mg/kg, iv after 30 mins (Rvb=139 +/- 0.6 mmHg); format: functional, Artery
Rattus norvegicus [25] = test: Hypotensive activity in normotensive Wistar rat assessed as diastolic blood pressure at 5 mg/kg, iv after 60 mins (Rvb=119 +/- 1.2 mmHg); format: functional, Artery
Rattus norvegicus [26] = test: Hypotensive activity in normotensive Wistar rat assessed as diastolic blood pressure at 5 mg/kg, iv after 30 mins (Rvb=119 +/- 1.2 mmHg); format: functional, Artery
Rattus norvegicus [27] = test: Hypotensive activity in normotensive Wistar rat assessed as systolic blood pressure at 5 mg/kg, iv after 5 mins (Rvb=138 +/- 0.9 mmHg); format: functional, Artery

Which Activity (Rattus norvegicus [1]) does the source give for `Cl.Cl.O=C1N(CC(O)CN2CCN(c3ccccc3)CC2)CCC1(c1ccccc1)c1ccccc1` (configuration not stated) here?
Its Activity is 135.5 mmHg.

What about the Activity (Rattus norvegicus [2]) of the same compound?
The Activity was 134.5 mmHg.

And the Activity (Rattus norvegicus [3])?
The Activity was 135.5 mmHg.

What about the Activity (Rattus norvegicus [4]) of the same compound?
Its Activity is 126.5 mmHg.

What about the Activity (Rattus norvegicus [5]) of the same compound?
The Activity was 113.5 mmHg.

And the Activity (Rattus norvegicus [6])?
Its Activity is 116.5 mmHg.

What about the Activity (Rattus norvegicus [7]) of the same compound?
Its Activity is 109.5 mmHg.

With `CCOc1ccccc1N1CCN(CC(O)CN2CCC(c3ccccc3)(c3ccccc3)C2=O)CC1.Cl.Cl` (configuration not stated) as the compound, how does the Selectivity ratio (Rattus norvegicus [8]) read?
Its Selectivity ratio is 10.

And the Activity (Rattus norvegicus [9])?
The Activity was 113.5 mmHg.

And the Activity (Rattus norvegicus [10])?
Its Activity is 117 mmHg.

What about the Activity (Rattus norvegicus [11]) of the same compound?
The Activity was 130 mmHg.

And the Activity [12]?
The Activity was “Dose-dependent effect”.

And the Kb [13]?
Its Kb is 55 nM.

`COc1ccc(N2CCN(CC(O)CN3CCC(c4ccccc4)(c4ccccc4)C3=O)CC2)cc1.Cl.Cl` (configuration not stated) was tested. Which Activity (Rattus norvegicus [14]) did it give?
Its Activity is 107 mmHg.

And the Activity (Rattus norvegicus [15])?
The Activity was 105.6 mmHg.

And the Activity (Rattus norvegicus [16])?
Its Activity is 89.8 mmHg.

What about the Activity (Rattus norvegicus [17]) of the same compound?
Its Activity is 107.6 mmHg.

What about the Activity (Rattus norvegicus [18]) of the same compound?
Its Activity is 115.2 mmHg.

Which Activity (Rattus norvegicus [19]) does the source give for `Cc1ccccc1N1CCN(CC(O)CN2CCC(c3ccccc3)(c3ccccc3)C2=O)CC1.Cl.Cl` (configuration not stated) here?
The Activity was 118 mmHg.

What about the Activity (Rattus norvegicus [20]) of the same compound?
Its Activity is 132.3 mmHg.

And the Activity (Rattus norvegicus [21])?
Its Activity is 133.7 mmHg.

What about the Activity (Rattus norvegicus [22]) of the same compound?
Its Activity is 116 mmHg.

With `COc1ccccc1N1CCN(CC(O)CN2CCC(c3ccccc3)(c3ccccc3)C2=O)CC1.Cl.Cl` (configuration not stated) as the compound, how does the Activity (Rattus norvegicus [23]) read?
The Activity was 118 mmHg.

And the Activity (Rattus norvegicus [24])?
Its Activity is 116 mmHg.

Which Activity (Rattus norvegicus [25]) does the source give for `Cl.Cl.O=C1N(CC(O)CN2CCN(c3ccccc3C(F)(F)F)CC2)CCC1(c1ccccc1)c1ccccc1` (configuration not stated) here?
Its Activity is 100 mmHg.

And the Activity (Rattus norvegicus [26])?
The Activity was 103 mmHg.

And the Activity (Rattus norvegicus [27])?
The Activity was 126 mmHg.
